Measured values reported in PMC9876410 (Acta Pharmacologica Sinica, 2023).
Entries after “also recorded” stand apart in the source; their conditions may differ.

Tests used:
HK-2 [1] = test: qRT-PCR of apoptosis-related genes in HK-2; assay type: cell-based, human; details: AAI with SFII, 24 h
Summary of the method: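 HK-2 cells (DMEM/F12, 10% FBS, 1% antibiotic-antimycotic, 37 °C, 5% CO₂) were treated with AAI, SFII, or both for 24 h. Expression of apoptosis-related genes was then measured by qRT-PCR.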

infant mice [2] = test: AAI-induced liver cancer model in infant mice; assay type: in vivo
NQO1 [3] = molecular target: T1, NQO1 (Homo sapiens, UniProt P15559); test: Comprehensive 2D NQO1 biochromatography retention; assay type: binding; details: 2D NQO1 column/C18 column/TOFMS
L02 [4] = test: Flow cytometry analysis of apoptosis in L02; assay type: cell-based, human
Summary of the method: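 L02 cells were plated in 6-well plates overnight, then treated with AAI (20 or 50 μM) with or without SFII (5 or 10 μM) for 24 h. Cells were trypsinised, spun at 1000 rpm for 3 min, washed in PBS, and stained with Annexin V-FITC or -APC plus PI for 20 min at room temperature in the dark. Flow cytometry counted Annexin V⁺/PI⁺ and Annexin V⁺/PI⁻ cells as apoptotic.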

infant mice [5] = test: Infant mice acute injury model; assay type: in vivo
Summary of the method: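 Male infant mice on postnatal day 14 were injected with NaHCO₃ or AAI. SFII 10 mg/kg was given 12 h before AAI; control groups were pretreated with olive oil 12 h before injection. Mice were killed 24 h after AAI. Liver and kidney were analysed by Western blot. For TUNEL, sections were quenched with 0.3% H₂O₂ (30 min, room temperature), incubated with TUNEL mix for 2 h at 37 °C in the dark, then streptavidin-HRP for 30 min at 37 °C. Apoptotic cell percentage was calculated.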

NQO1 [6] = molecular target: T1, NQO1; test: Surface plasmon resonance; assay type: binding
L02 [7] = assay type: cell-based, human
C57BL/6 adult mice [8] = test: AAI-induced renal fibrosis model in adult mice; assay type: in vivo
Summary of the method: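 Renal fibrosis model in 8-week-old male C57BL/6 mice. A single AAI injection (10 mg/kg i.p.) was given; controls received NaHCO₃. SFII (30 or 60 mg/kg) was gavaged 12 h before AAI and then daily for 3 days; AAI-only mice received olive oil by the same schedule. Animals were killed 14 days after AAI, with body weight monitored.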

HK-2 [9] = test: Flow cytometry analysis of apoptosis in HK-2; assay type: cell-based, human; details: AAI with SFII (10 or 20 μM), 24 h
L02 [10] = test: qRT-PCR of apoptotic-related genes in L02; assay type: cell-based, human; details: AAI (20 or 50 μM) with SFII, 24 h
NQO1 [11] = molecular target: T1, NQO1; test: NQO1 activity assay in L02 cells; assay type: cell-based; details: 8 h
Summary of the method: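 An NQO1-knockdown L02 line was made by infecting cells at 50% density with concentrated shNQO1 or shNC lentivirus plus polybrene for 10 h, then selecting with puromycin (2 μg/mL) for 48 h. Knockdown was verified by qRT-PCR and Western blot. NQO1 activity was measured with a commercial kit, reading absorbance at 440 nm.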

HK-2 [12] = test: Cell proliferation assay; assay type: cell-based, human
Summary of the method: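 HK-2 cells were kept in DMEM/F12 with 10% FBS and 1% antibiotic-antimycotic at 37 °C, 5% CO₂. They were seeded in 96-well plates overnight, then treated with AAI (in 1% NaHCO₃) and SFII (in DMSO) for 48 h. Medium was replaced with CCK-8 reagent for 2 h at 37 °C, and absorbance was read at 450 nm.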

HK-2 [13] = assay type: cell-based, human
Blood coagulation assay = assay type: in vivo; details: C57BL/6 adult mice, 6 mg/kg orally, 24 h
Summary of the method: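 Adult C57BL/6 mice (4 per group) received test compound orally at 6 mg/kg and were killed 24 h later. Blood was analysed for activated partial thromboplastin time, prothrombin time and thrombin time.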

C57BL/6 adult mice [14] = test: AAI-induced acute renal injury model in adult mice; assay type: in vivo
Summary of the method: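 Male C57BL/6 mice aged 8 weeks received AAI 5 mg/kg i.p. for three consecutive days, with NaHCO₃ as the vehicle control. SFII 30 or 60 mg/kg was given by oral gavage 12 h before AAI and at each injection. Mice were killed 3 days after the first AAI dose. Blood creatinine was measured. Kidney sections were stained with Sirius red (37 °C, 30 min), and the stained fibrotic area was calculated.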

L02 [15] = test: ALT and AST in culture medium of L02; assay type: cell-based, human; details: AAI (20 or 50 μM) with SFII (5 or 10 μM), 24 h, vs AAI alone
Summary of the method: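 L02 cells were grown in DMEM with 10% FBS and 1% antibiotic-antimycotic at 37 °C, 5% CO₂. Cells were exposed to AAI (20 or 50 μM) with or without SFII (5 or 10 μM) for 24 h. Culture medium was then collected, and ALT and AST were measured with clinical aminotransferase test kits.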

NQO1 [16] = molecular target: T1, NQO1; test: NQO1 activity assay in HK-2 cells; assay type: cell-based; details: HK-2, 5 μM, 8 h, vs control group
Summary of the method: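 HK-2 cells (DMEM/F12, 10% FBS, 37 °C, 5% CO₂) were treated with test compound at 5 μM for 8 h before protein extraction. NQO1 activity was measured with a commercial NQO1 activity kit, reading absorbance at 440 nm on a microplate reader.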

NQO1 [17] = molecular target: T1, NQO1; test: NQO1 enzyme activity test; assay type: biochemical
L02 [18] = test: Cell proliferation assay; assay type: cell-based, human
Summary of the method: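 CCK-8 proliferation in L02 cells (DMEM, 10% FBS, 37 °C, 5% CO₂). Cells were plated overnight in 96-well plates, then given AAI (dissolved in 1% NaHCO₃) and/or SFII (dissolved in DMSO). At 0, 24 and 48 h, medium was swapped for CCK-8 reagent, incubated 2 h at 37 °C, and absorbance was read at 450 nm.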

NQO1 [19] = molecular target: NQO1 (Mus musculus, UniProt Q64669); test: NQO1 activity in kidney and liver tissues of mice; assay type: in vivo; details: adult mice, SFII 30, 60 mg/kg orally, 2.5 h
Summary of the method: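 NQO1 activity in mouse kidney and liver samples was measured with a commercial NQO1 activity assay kit. Sample and reaction buffer were mixed in 96-well plates, and absorbance was read at 440 nm.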

[20] = test system: liver of adult and infant mice; test: DNA damage in liver of adult and infant mice; assay type: in vivo; details: AAI 20 mg/kg, 24 h
Summary of the method: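 Adult mice and 14-day-old infant mice were injected with PBS (negative control), diethylnitrosamine (positive control) or AAI 20 mg/kg, and killed after 24 h. Liver protein was extracted in lysis buffer and quantified by BCA. Proteins were separated by SDS-PAGE, transferred to nitrocellulose and imaged on an infrared scanner for DNA-damage markers.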

[21] = adult mice renal fibrosis model

T1 sequence (P15559 whole entry): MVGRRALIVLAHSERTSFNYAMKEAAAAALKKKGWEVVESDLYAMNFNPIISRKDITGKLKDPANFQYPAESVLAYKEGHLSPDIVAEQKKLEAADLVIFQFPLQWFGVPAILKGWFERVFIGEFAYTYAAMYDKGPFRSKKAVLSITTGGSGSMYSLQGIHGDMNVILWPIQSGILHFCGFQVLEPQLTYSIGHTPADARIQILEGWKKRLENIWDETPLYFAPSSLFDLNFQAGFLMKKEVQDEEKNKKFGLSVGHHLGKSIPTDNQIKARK
NQO1 (Mus musculus, UniProt Q64669), sequence (Q64669 2-274 limits assumed): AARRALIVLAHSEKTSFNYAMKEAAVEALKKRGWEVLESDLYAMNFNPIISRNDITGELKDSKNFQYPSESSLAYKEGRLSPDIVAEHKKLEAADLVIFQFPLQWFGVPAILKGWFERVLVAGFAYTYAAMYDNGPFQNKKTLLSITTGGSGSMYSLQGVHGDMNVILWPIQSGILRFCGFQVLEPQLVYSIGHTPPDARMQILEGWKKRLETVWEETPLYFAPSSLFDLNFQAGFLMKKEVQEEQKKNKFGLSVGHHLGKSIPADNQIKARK

COc1cccc(O)c1-c1cc(=O)c2c(O)c(OC)c(OC)c(OC)c2o1 [SFII, skullcapflavone II]
expression of apoptosis-related genes BAX, NOXA, PUMA, and BAK in HK-2 (HK-2 [1]): downregulated | number of tumors per liver (infant mice [2]; SFII 10, 30 or 60 mg/kg gavage 12 h before AAI 20 mg/kg, 16 weeks, dose-independently): significant decrease | kidney fibrosis (infant mice [2]; SFII pretreated, 16 weeks after AAI administration): notably relieved | retention on NQO1 biochromatography (NQO1 [3]): retention behaviors | percentage of apoptotic cells in L02 (L02 [4]; AAI (20 μM, 50 μM) with SFII (5 or 10 μM), 24 h, vs AAI alone): significantly decreased | apoptosis of L02, SFII alone (L02 [4]; SFII treatment alone): did not affect | expression of DNA damage and apoptosis-related proteins in liver and kidney (infant mice [5]; SFII 10 mg/kg 12 h before AAI 20 mg/kg, 24 h): significantly decreased | cell apoptosis and interstitial fibrosis in kidney (infant mice [5]; SFII 10 mg/kg pre-treated + AAI 20 mg/kg): reduced cell apoptosis as well as interstitial fibrosis | proportion of apoptotic cells in the liver (infant mice [5]; SFII 10 mg/kg pre-treated, vs AAI alone): decreased | Kd (NQO1 [6]): 4200 nM | expression of P53, cleaved caspase-3, cleaved-PARP-1 and γ-H2AX in L02 (L02 [7]; AAI (20 or 50 μM) with SFII, 24 h): efficaciously decrease | renal histology (H&E and Sirius red staining) (C57BL/6 adult mice [8]; SFII 30 or 60 mg/kg gavage + single AAI 10 mg/kg i.p., day 14): effectively relieved renal tubular atrophy and interstitial fibrosis | body weight, mice pretreated with SFII (C57BL/6 adult mice [8]; [21]): no significant change | percentage of apoptotic cells in HK-2 (HK-2 [9]): reduced the percentage of apoptotic cells in HK-2 in a dose-dependent manner | mRNA levels of BAX, NOXA, PUMA, and BAK in L02 (L02 [10]): significantly downregulate | inhibitory capability to NQO1 activity in L02 (NQO1 [11]; L02, 5 μM): significantly higher than oroxylin A | NQO1 activity of shNQO1-L02 (NQO1 [11]; NQO1 knockdown L02, SFII 5 μM): further reduced | AAI-induced inhibition of cell proliferation in HK-2 (HK-2 [12]; AAI 100 μM with SFII, 48 h): partially alleviated | expression of γ-H2AX and downstream pro-apoptotic signaling in HK-2 (HK-2 [13]; AAI with SFII, 24 h): significantly decrease | activated partial thromboplastin time (APTT) (Blood coagulation assay; 6 mg/kg): not significantly altered; also recorded: barely prolonged | prothrombin time (PT) (Blood coagulation assay; 6 mg/kg): not significantly altered; also recorded: barely prolonged | thrombin time (TT) (Blood coagulation assay; 6 mg/kg): not significantly altered; also recorded: barely prolonged | expressions of γ-H2AX, P53, cleaved-caspase-3, and cleaved-PARP-1 protein in kidney (C57BL/6 adult mice [14]; SFII 30 or 60 mg/kg oral + AAI 5 mg/kg): downregulated | blood CRE (C57BL/6 adult mice [14]; SFII 30 or 60 mg/kg oral + AAI 5 mg/kg, 3 days, vs AAI alone): significantly declined | fibrosis area of kidney (Sirius red staining) (C57BL/6 adult mice [14]; SFII 30 or 60 mg/kg oral + AAI 5 mg/kg, vs AAI alone, dose-dependent): significantly limited | ALT level in culture supernatant of L02 (L02 [15]): decreased | AST level in culture supernatant of L02 (L02 [15]): decreased | inhibition of NQO1 activity in HK-2 (NQO1 [16]): more efficient NQO1 inhibitory effect | IC50 (NQO1 [17]): 2870 nM | inhibitory effect of AAI on cell proliferation in L02 (L02 [18]; AAI 20 μM + SFII 5 or 10 μM, 48 h, vs AAI alone): significantly relieved | cell proliferation of L02, SFII alone (L02 [18]; SFII alone): barely affected | NQO1 enzyme activity in kidney and liver in vivo (NQO1 [19]): good inhibitory effect

C[C@@H]1C[C@H]2[C@@H]3CCC4=CC(=O)C=C[C@]4(C)[C@@]3(F)[C@@H](O)C[C@]2(C)[C@@]1(O)C(=O)CO [dexamethasone, reference compound]
retention on NQO1 biochromatography (NQO1 [3]): no retention

COc1cc(O)c2c(=O)cc(-c3ccccc3)oc2c1 [tectochrysin]
retention on NQO1 biochromatography (NQO1 [3]): retention behaviors

COc1cccc2c1cc([N+](=O)[O-])c1c(C(=O)O)cc3c(c12)OCO3 [AAI, Aristolochic acid I, reference compound]
γ-H2AX expression (DNA damage) in L02 (L02 [7]; AAI 20 μM): considerable increase | body weight, AAI (C57BL/6 adult mice [8]; [21]): intensive weight loss | AAI-induced proliferation inhibition in HK-2 (HK-2 [12]; different doses of AAI, compared with L02): better tolerance | expression of γ-H2AX in HK-2 (HK-2 [13]; AAI dose gradient, particularly at 100 μM): increase | elevation of blood CRE, fold change (C57BL/6 adult mice [14]; adult mice, AAI 5 mg/kg i.p. for 3 days, AAI alone): over 1.5 | DNA damage in the liver of adult mice [20]: scarcely caused DNA damage | γ-H2AX in the liver of infant mice ([20]; age 14 days): upregulation of γ-H2AX | anti-proliferative effect in L02 (L02 [18]; AAI 0, 5, 10, 20, 50, or 100 μM, 48 h): gradually intensified

COc1c(O)cc(O)c2c(=O)cc(-c3ccccc3)oc12 [wogonin]
retention on NQO1 biochromatography (NQO1 [3]): retention behaviors | IC50 (NQO1 [17]): 10100 nM

COc1c(O)cc2oc(-c3ccccc3)cc(=O)c2c1O [oroxylin A]
retention on NQO1 biochromatography (NQO1 [3]): retention behaviors | Kd (NQO1 [6]): 873 nM | activated partial thromboplastin time (APTT) (Blood coagulation assay): not significantly altered | prothrombin time (PT) (Blood coagulation assay): not significantly altered | thrombin time (TT) (Blood coagulation assay): not significantly altered | inhibition of NQO1 activity in HK-2 (NQO1 [16]): did not notably inhibit | IC50 (NQO1 [17]): 930 nM

O=c1oc2ccccc2c(O)c1Cc1c(O)c2ccccc2oc1=O [dicoumarol, reference compound]
activated partial thromboplastin time (APTT) (Blood coagulation assay): significantly elevate | prothrombin time (PT) (Blood coagulation assay): significantly elevate | thrombin time (TT) (Blood coagulation assay): significantly elevate
